ChEMBL document CHEMBL4118252, “Identification of novel thiazolo[5,4-d]pyrimidine derivatives as human A1 and A2A adenosine receptor antagonists/inverse agonists” (Bioorg Med Chem, 2018)
Blank lines part the entries; values can stand above or below the compound they belong to.

Columns and labels:
Adenosine receptor A2a [1] = biological target: T1, Adenosine receptor A2a (Homo sapiens, UniProt P29274); assay: Inverse agonist activity at human A2A adenosine receptor expressed in CHO cells assessed as inhibition of basal cAMP level after 30 mins by Alphascreen assay; format: functional, cell-based
T1 sequence (P29274 whole entry): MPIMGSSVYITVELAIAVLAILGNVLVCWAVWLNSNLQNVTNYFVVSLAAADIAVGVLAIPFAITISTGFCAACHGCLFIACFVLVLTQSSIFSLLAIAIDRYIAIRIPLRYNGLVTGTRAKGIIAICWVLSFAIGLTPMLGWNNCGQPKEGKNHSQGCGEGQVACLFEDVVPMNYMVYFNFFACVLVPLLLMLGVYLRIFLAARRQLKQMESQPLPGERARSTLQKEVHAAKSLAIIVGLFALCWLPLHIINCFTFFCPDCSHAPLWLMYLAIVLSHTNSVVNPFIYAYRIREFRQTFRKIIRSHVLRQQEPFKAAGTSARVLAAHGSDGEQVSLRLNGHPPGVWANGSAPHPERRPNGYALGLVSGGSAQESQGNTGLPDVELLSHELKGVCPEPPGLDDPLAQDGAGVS
Summary of the method: (§1)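 hA2A CHO cells exposed to varied compound concentrations without agonist, measuring decrease of basal cAMP; AlphaScreen detection (30 min acceptor beads, then 1 h donor beads with biotinylated cAMP). IC50 from sigmoid nonlinear fit, Emax efficacy; mean ± SEM.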

Adenosine receptor A2a [2] = biological target: T1, Adenosine receptor A2a; assay: Antagonist activity at human A2A adenosine receptor expressed in CHO cells assessed as inhibition of CGS21680-stimulated cAMP level after 30 mins by Alphascreen assay; format: functional, cell-based
Summary of the method: (§2)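 Same hA2A CHO cAMP experiment run in presence of CGS 21680 (10 nM); compounds at varied concentrations, AlphaScreen cAMP detection (30 min, then 1 h). IC50 via sigmoid nonlinear regression, Emax efficacy; four experiments in triplicate, mean ± SEM.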

Adenosine receptor A2a [3] = biological target: T1, Adenosine receptor A2a; assay: Displacement of [3H]-ZM 241,385 from human A2A adenosine receptor expressed in CHO cell membranes after 60 mins by scintillation counting method
Summary of the method: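 hA2A CHO membranes (50 µg protein/100 µl), 1 nM [3H]-ZM 241385, graded test concentrations, 60 min at 4°C in 50 mM Tris-HCl pH 7.4 with 10 mM MgCl2. Nonspecific: 1 µM ZM 241385.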

Adenosine receptor A2a [4] = biological target: T1, Adenosine receptor A2a; assay: Antagonist activity at human A2A adenosine receptor expressed in CHO cells assessed as inhibition of CGS21680-stimulated cAMP level after 30 mins by Alphascreen assay relative to control; format: functional, cell-based; summary of the method: as §2
Adenosine receptor A2a [5] = biological target: T1, Adenosine receptor A2a; assay: Inverse agonist activity at human A2A adenosine receptor expressed in CHO cells assessed as inhibition of basal cAMP level after 30 mins by Alphascreen assay relative to control; format: functional, cell-based; summary of the method: as §1
Adenosine receptor A1 [6] = biological target: T2, Adenosine receptor A1 (Homo sapiens, UniProt P30542); assay: Displacement of [3H]-DPCPX from human A1 adenosine receptor expressed in CHO cell membranes after 90 mins by scintillation counting method
T2 sequence (P30542 whole entry): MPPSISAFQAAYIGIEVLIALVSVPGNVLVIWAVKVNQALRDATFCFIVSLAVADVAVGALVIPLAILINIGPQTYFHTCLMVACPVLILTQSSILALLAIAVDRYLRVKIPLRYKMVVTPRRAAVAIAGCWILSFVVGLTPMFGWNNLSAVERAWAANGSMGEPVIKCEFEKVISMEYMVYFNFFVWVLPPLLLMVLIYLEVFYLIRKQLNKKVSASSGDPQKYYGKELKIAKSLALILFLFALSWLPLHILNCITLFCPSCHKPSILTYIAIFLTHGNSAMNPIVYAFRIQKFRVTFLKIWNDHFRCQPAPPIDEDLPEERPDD
Summary of the method: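 Membranes from CHO cells expressing hA1 (50 µg protein/100 µl) incubated with 1 nM [3H]-DPCPX and varying test concentrations, 25°C, 90 min, 50 mM Tris-HCl pH 7.4. Nonspecific binding with 1 µM DPCPX. Filtration over glass fiber filters, scintillation counting.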

Adenosine receptor A2b = biological target: T3, Adenosine receptor A2b (Homo sapiens, UniProt P29275); assay: Antagonist activity at human A2B adenosine receptor assessed as inhibition of NECA-stimulated cAMP level after 30 mins by Alphascreen assay; format: functional
T3 sequence (P29275 whole entry): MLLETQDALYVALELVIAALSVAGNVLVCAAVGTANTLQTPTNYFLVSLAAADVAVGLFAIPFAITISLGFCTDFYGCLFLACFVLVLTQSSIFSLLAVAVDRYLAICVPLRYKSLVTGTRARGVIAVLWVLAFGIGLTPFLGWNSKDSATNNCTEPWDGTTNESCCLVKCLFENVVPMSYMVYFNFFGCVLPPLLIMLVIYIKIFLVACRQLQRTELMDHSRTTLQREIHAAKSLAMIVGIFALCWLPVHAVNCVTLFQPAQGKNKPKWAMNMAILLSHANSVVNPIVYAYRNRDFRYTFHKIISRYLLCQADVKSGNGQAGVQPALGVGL
Summary of the method: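 Cells with compounds and anti-cAMP acceptor beads 30 min, then streptavidin donor beads plus biotinylated cAMP 1 h; AlphaScreen read. IC50 by sigmoid nonlinear regression.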

Adenosine receptor A1 [7] = biological target: T2, Adenosine receptor A1; assay: Antagonist activity at human A1 adenosine receptor expressed in CHO cells assessed as inhibition of CCPA-induced reduction of forskolin-stimulated cAMP level after 30 mins by Alphascreen assay; format: functional, cell-based
Summary of the method: (§3)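 hA1 CHO cells given Forskolin (5 µM) and 1 nM CCPA with varied compound concentrations; AlphaScreen cAMP detection (30 min with acceptor beads, then donor beads/biotinylated cAMP 1 h). IC50 by sigmoid nonlinear regression; Emax as efficacy in reversing CCPA inhibition; mean ± SEM.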

[8] = biological target: T4, Adenosine receptor A1 (Homo sapiens) (UniProt P30542); assay: Antagonist activity at human A1 adenosine receptor expressed in CHO cells assessed as inhibition of CCPA-induced reduction of forskolin-stimulated cAMP level after 30 mins by Alphascreen assay relative to control; format: functional, cell-based; summary of the method: as §3
T4 sequence (whole entry): T2 sequence (P30542 whole entry)

[9] = biological target: T4, Adenosine receptor A1 (Homo sapiens); assay: Modulation of human A1 adenosine receptor expressed in CHO cells assessed as forskolin-stimulated cAMP level after 30 mins by Alphascreen assay relative to control; format: functional, cell-based
Summary of the method: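 In hA1 CHO cells, compounds incubated with Forskolin (5 µM) without agonist; cAMP quantified by AlphaScreen (30 min acceptor-bead step, then 1 h donor beads and biotinylated cAMP). Expressed as % of Forskolin-stimulated cAMP (100%); mean ± SEM.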

Adenosine receptor A3 = biological target: T5, Adenosine receptor A3 (Homo sapiens, UniProt P0DMS8); assay: Displacement of [125I]-ABMECA from human A3 adenosine receptor expressed in CHO cell membranes after 120 mins by scintillation counting method
T5 sequence (P0DMS8 whole entry): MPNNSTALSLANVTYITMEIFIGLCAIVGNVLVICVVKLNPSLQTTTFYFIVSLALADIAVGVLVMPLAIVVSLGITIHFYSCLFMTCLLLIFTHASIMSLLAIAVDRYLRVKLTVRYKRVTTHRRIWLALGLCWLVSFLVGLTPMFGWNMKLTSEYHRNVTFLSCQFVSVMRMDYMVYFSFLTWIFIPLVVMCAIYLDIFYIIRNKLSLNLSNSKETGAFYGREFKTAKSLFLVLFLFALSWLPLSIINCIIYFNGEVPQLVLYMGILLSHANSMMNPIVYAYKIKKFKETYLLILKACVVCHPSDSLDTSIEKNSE

[10] = biological target: T6, Adenosine receptor A2b (Homo sapiens) (UniProt P29275); assay: Antagonist activity at human A2B adenosine receptor assessed as inhibition of NECA-stimulated cAMP level at 10 uM after 30 mins by Alphascreen assay relative to control; format: functional
T6 sequence (whole entry): T3 sequence (P29275 whole entry)

Adenosine receptor A2a [11] = biological target: T1, Adenosine receptor A2a; assay: Displacement of [3H]-ZM 241,385 from human A2A adenosine receptor expressed in CHO cell membranes at 10 uM after 60 mins by scintillation counting method relative to control
Summary of the method: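 Using 1 nM [3H]-ZM 241385 on hA2A CHO membranes, 60 min, 4°C, 50 mM Tris-HCl pH 7.4, 10 mM MgCl2; 1 µM ZM 241385 for nonspecific binding; filtered and counted. Percent inhibition measured at 10 µM compound.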

- IC50 (Adenosine receptor A2a [1]): 5.34 nM
- IC50 (Adenosine receptor A2a [2]): 7.63 nM
- Ki (Adenosine receptor A2a [3]): 4.72 nM
SMILES: COc1ccccc1CNc1nc(N)c2nc(-c3ccccc3)sc2n1

- Ki (Adenosine receptor A2a [3]): 212 nM
SMILES: COc1cccc(CNc2nc(N)c3nc(C)sc3n2)c1

- Ki (Adenosine receptor A2a [3]): 608 nM
SMILES: Cc1nc2c(N)nc(Nc3ccccc3)nc2s1

- IC50 (Adenosine receptor A2a [1]): 36 nM
- Emax (Adenosine receptor A2a [4]): 131%
- IC50 (Adenosine receptor A2a [2]): 43 nM
- Emax (Adenosine receptor A2a [5]): 64%
- Ki (Adenosine receptor A2a [3]): 28 nM
SMILES: Nc1nc(NCc2cccs2)nc2sc(-c3ccccc3)nc12

- Ki (Adenosine receptor A2a [3]): 135 nM
SMILES: COc1ccccc1CNc1nc(N)c2nc(C)sc2n1

- IC50 (Adenosine receptor A2a [1]): 83 nM
- Emax (Adenosine receptor A2a [4]): 124%
- IC50 (Adenosine receptor A2a [2]): 102 nM
- Ki (Adenosine receptor A1 [6]): 92 nM
- Emax (Adenosine receptor A2a [5]): 58%
- IC50 (Adenosine receptor A2b): 0.134 µM
- IC50 (Adenosine receptor A1 [7]): 107 nM
- Emax [8]: 98%
- Ki (Adenosine receptor A2a [3]): 61 nM
- Activity [9]: 100%
- Ki (Adenosine receptor A3): 1520 nM
SMILES: Cc1nc2c(N)nc(NCCc3cccs3)nc2s1

- Ki (Adenosine receptor A1 [6]): 121 nM
- IC50 (Adenosine receptor A2b): 4.38 µM
- Ki (Adenosine receptor A2a [3]): 406 nM
- Ki (Adenosine receptor A3): 2270 nM
SMILES: Nc1nc(NCCc2ccccc2)nc2sc(-c3ccccc3)nc12

- Ki (Adenosine receptor A2a [3]): 79 nM
SMILES: COc1ccccc1CNc1nc(N)c2nc(-c3cnccn3)sc2n1

- Ki (Adenosine receptor A2a [3]): 219 nM
SMILES: Nc1nc(NCc2cccs2)nc2sc(-c3cnccn3)nc12

- Ki (Adenosine receptor A2a [3]): 313 nM
SMILES: Cc1nc2c(N)nc(NCc3cccs3)nc2s1

- Ki (Adenosine receptor A2a [3]): 116 nM
SMILES: Nc1nc(NCc2ccccc2)nc2sc(-c3ccccc3)nc12

- Ki (Adenosine receptor A1 [6]): 242 nM
- IC50 (Adenosine receptor A2b): 7.52 µM
- Ki (Adenosine receptor A2a [3]): 96 nM
- Ki (Adenosine receptor A3): 1610 nM
SMILES: Nc1nc(NCCc2ccc(O)cc2)nc2sc(-c3ccccc3)nc12

- Ki (Adenosine receptor A1 [6]): 140 nM
- IC50 (Adenosine receptor A2b): 1.1 µM
- Ki (Adenosine receptor A2a [3]): 78 nM
- Ki (Adenosine receptor A3): 548 nM
SMILES: Cc1nc2c(N)nc(NCCc3ccccc3)nc2s1

- Ki (Adenosine receptor A2a [3]): 973 nM
SMILES: COc1cccc(CNc2nc(N)c3nc(-c4cnccn4)sc3n2)c1

- IC50 (Adenosine receptor A2a [1]): 48 nM
- Emax (Adenosine receptor A2a [4]): 128%
- IC50 (Adenosine receptor A2a [2]): 66 nM
- Emax (Adenosine receptor A2a [5]): 52%
- Ki (Adenosine receptor A2a [3]): 42 nM
SMILES: COc1cccc(CNc2nc(N)c3nc(-c4ccccc4)sc3n2)c1

- Ki (Adenosine receptor A2a [3]): 532 nM
SMILES: Cc1nc2c(N)nc(NCc3ccccc3)nc2s1

- Ki (Adenosine receptor A1 [6]): 485 nM
- IC50 (Adenosine receptor A2b): > 10 µM
- Ki (Adenosine receptor A2a [3]): 403 nM
- inhibition [10]: 33%
- Ki (Adenosine receptor A3): 3530 nM
SMILES: COc1ccc(CCNc2nc(N)c3nc(-c4ccccc4)sc3n2)cc1

- inhibition (Adenosine receptor A2a [11]): 1%
- Ki (Adenosine receptor A2a [3]): > 10000 nM
SMILES: Nc1nc(Nc2ccccc2)nc2sc(-c3ccccc3)nc12
